core dimer inh – HCV core protein dimerization inhibition; 300,000 compounds, 0.33% hits; inhibition, % at 5 µM; TR-FRET GST/Flag-core106 dimerization, 1536-well; AID 1899;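 active = inhibition above the mean of all tested compounds plus 3 SD, set per screening campaign, cut at about 45% in these data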
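Material: Tagged HCV core106 pair (GST and Flag) | Amount: GST-core106 13.5 nM, Flag-core106 17 nM | Medium: KF-containing HEPES buffer, pH 7.45, DTT, CHAPS, BSA | Reagent: Eu donor and XL665 acceptor anti-tag antibodies | Schedule: 4 h at 22.5 °C | Technique: Time-resolved FRET, ex 340 nm, em 617 and 671 nm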
ZTA counter – ZTA (EBV) inhibition in EBNA-1 counter-screen. 320,000 compounds, 0.15% hits. ZTA-DNA binding, fluorescence polarization. inhibition, % at 11 µM. AID 2234. P03206; in the data active = inhibition above about 33%
Target sequence (P03206 whole entry, looked up): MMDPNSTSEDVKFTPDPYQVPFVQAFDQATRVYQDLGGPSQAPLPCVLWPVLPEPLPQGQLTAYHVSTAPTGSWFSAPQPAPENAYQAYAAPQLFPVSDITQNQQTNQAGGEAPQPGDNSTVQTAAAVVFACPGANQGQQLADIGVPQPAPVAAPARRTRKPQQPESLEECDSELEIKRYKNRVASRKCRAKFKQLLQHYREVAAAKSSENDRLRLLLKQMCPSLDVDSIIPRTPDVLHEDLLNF
NS3 helicase inh – inhibitors of Hepatitis C virus NS3 helicase. inhibition, % at 10.9 µM. NS3 helicase DNA unwinding, Cy5 molecular beacon fluorescence. 290,000 compounds, 0.56% hits. AID 1800;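 active = inhibition above the mean of all tested compounds plus 3 SD, set per campaign, cut at about 35% in these data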;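 also: 0% = DMSO wells and 100% = thioflavine S control wells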
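System: NS3 helicase fragment of HCV / Schedule: 1 h at 25 °C / Control set: DMSO alone as 0% and 110 µM thioflavine S as 100% / Reagent: Cy5/quencher beacon DNA duplex and ATP to start / Technique: Cy5 fluorescence / Replication: singlicate / Evaluation: % inhibition of end-to-start signal ratio versus controls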
EBNA-1 inhibitor – blocks EBNA-1 binding to DNA; EBNA-1 DNA binding, fluorescence polarization; inhibition, % at 14.8 µM; 300,000 compounds, 0.34% hits; in the data active = inhibition above about 28%
* = called active by the depositor. Shown are actives, neighbours in structure and some others; about 1.2% of the full set was active somewhere.

`CCOc1cccc(=O)c2c(C)n(Cc3ccccc3)c(C)c12` gave core dimer inh 50*, ZTA counter 1, NS3 helicase inh 27 and EBNA-1 inhibitor 3.
For CCOc1cc(/C=N/Nc2cccc(C(=O)O)c2)ccc1OCC(=O)N1CCCCC1 the results were NS3 helicase inh 3.
`Cc1cccc(Nc2c([N+](=O)[O-])c(=O)oc3ccccc23)c1` gave core dimer inh 2, ZTA counter 4, NS3 helicase inh 20 and EBNA-1 inhibitor -4.
Screening Cn1cccc1CC(=O)NNC(=O)Nc1ccc(Cl)cc1 returned core dimer inh 13, ZTA counter 6, NS3 helicase inh 10 and EBNA-1 inhibitor 6.
Screening Cc1ccc(C(=O)CSc2cc(C)[nH]c(=O)n2)cc1 returned core dimer inh 64*, ZTA counter -3, NS3 helicase inh 18 and EBNA-1 inhibitor 5.
Screening COc1cccc(-c2nc(=S)c3c(n2Cc2ccco2)CCCC3)c1 returned core dimer inh -2, ZTA counter -16, NS3 helicase inh 18 and EBNA-1 inhibitor 0.
Clc1ccc(-n2ncc3c(N4CCCCCC4)ncnc32)cc1 was read as core dimer inh -7, ZTA counter 2, NS3 helicase inh -8 and EBNA-1 inhibitor 0.
`O=C(N/N=C/c1cccc(F)c1)c1cc(-c2ccco2)nc2ccccc12` gave core dimer inh 74*, ZTA counter -4, NS3 helicase inh 40* and EBNA-1 inhibitor 10.
`COc1ccc(-c2cc(C(=O)N/N=C/c3ccc(OC)c(COCC(F)(F)C(F)F)c3)c3ccccc3n2)c(OC)c1` gave core dimer inh 58*, ZTA counter 6, NS3 helicase inh 12 and EBNA-1 inhibitor -1.
COc1ccc(-c2oc(NC(=O)c3ccc(C)cc3)c(C#N)c2-c2ccc(OC)cc2)cc1 was read as core dimer inh 60*, ZTA counter 9, NS3 helicase inh -9 and EBNA-1 inhibitor 6.
`Cc1ccc(C(=O)NCC(=O)OC(C)C(=O)NC2CCCc3ccccc32)cc1` (stereo not drawn) gave core dimer inh -5, ZTA counter -10 and EBNA-1 inhibitor -4.
`CCC(C)(C)C(=O)O[C@H]1C[C@@H](C)C=C2C=C[C@H](C)[C@H](CC[C@@H]3C[C@@H](O)CC(=O)O3)[C@H]21` gave core dimer inh 9, ZTA counter 10, NS3 helicase inh 4 and EBNA-1 inhibitor -9.
For CNC(=O)C1CC(=O)N(c2ccc(F)c(Cl)c2)C1 (stereo not drawn) the results were core dimer inh -2, ZTA counter 9, NS3 helicase inh -3 and EBNA-1 inhibitor 7.
COc1cccc(-n2cc(C(=O)NCCCOC(C)C)c3ccccc3c2=O)c1 was read as core dimer inh -6, ZTA counter -14, NS3 helicase inh 1 and EBNA-1 inhibitor -6.
For CCN(CC)CCN1C(=O)C(O)=C(C(=O)c2cc3ccccc3o2)C1c1cccnc1 (stereo not drawn) the results were core dimer inh -3, ZTA counter -10, NS3 helicase inh -1 and EBNA-1 inhibitor 2.
Screening O=C(N=Nc1c(O)[nH]c2ccc([N+](=O)[O-])cc12)c1cc(-c2ccccc2Cl)nc2ccccc12 returned core dimer inh 47*, ZTA counter 4, NS3 helicase inh -3 and EBNA-1 inhibitor 6.
For Cc1ccccc1-c1cc(C(=O)N2CCCC2)c2ccccc2n1 the results were core dimer inh 53*, ZTA counter -1, NS3 helicase inh 20 and EBNA-1 inhibitor 13.
N=c1c(C(=O)NCc2ccco2)cc2c(=O)n3ccccc3nc2n1Cc1ccc(Cl)cc1 was read as core dimer inh 67*, ZTA counter -9, NS3 helicase inh 25 and EBNA-1 inhibitor -5.
`CCC(=O)c1ccc(OCC(=O)OCC(=O)NCCCc2ccccc2)cc1` gave core dimer inh -2, ZTA counter 2 and EBNA-1 inhibitor 12.
`C#CCOC(=O)CCCNc1ccc([N+](=O)[O-])cc1[N+](=O)[O-]` gave core dimer inh 48*, ZTA counter 1, NS3 helicase inh 7 and EBNA-1 inhibitor -2.
For CCOC(=O)C1CCN(Cc2cc(Cl)c3ccccc3c2O)CC1 the results were core dimer inh -11, ZTA counter 20, NS3 helicase inh 20 and EBNA-1 inhibitor -3.
For O=c1cc(CN2CCN(c3ccccc3)CC2)nc2scc(-c3ccccc3)n12 the results were core dimer inh 46*, ZTA counter -1, NS3 helicase inh 13 and EBNA-1 inhibitor -3.
`C#CCOCCOCCOCCNc1nc(N2CCN(C(=O)CCCCCCCCCCNC(=O)[C@H](CCCCN)n3cc(C[C@@H](C)CC)nn3)CC2)nc(N2CCN(C(=O)CCCCCCCCCCNC(=O)[C@H](CCCN=C(N)N)n3cc(C[C@@H](C)CC)nn3)CC2)n1` gave core dimer inh 13, ZTA counter 70* and EBNA-1 inhibitor 10.
Screening Cc1ccc2nc(NC(=O)CSCC(=O)OCC(=O)c3ccc(Br)cc3)sc2c1 returned core dimer inh 5, ZTA counter 8, NS3 helicase inh 5 and EBNA-1 inhibitor 30*.
For COc1cccc(CNC(=O)CN2C(=O)COc3ccc(S(=O)(=O)N4CCOCC4)cc32)c1 the results were core dimer inh 0, ZTA counter 8, NS3 helicase inh 12 and EBNA-1 inhibitor -5.
CCOC(=O)C1Nc2ccc(C)cc2C2C=CCC12 (stereo not drawn) was read as core dimer inh 38, ZTA counter -1 and EBNA-1 inhibitor 3.
For COC(=O)CCCC1=CC2=CC(=O)C(C)(OC(=O)C3CCCC3)C(=O)C2=CO1 (stereo not drawn) the results were core dimer inh 64*, ZTA counter 0 and EBNA-1 inhibitor 7.
`COc1ccc(C(=O)N/N=C/c2ccc(OC)c(COc3ccccc3)c2)cc1` gave core dimer inh 6, ZTA counter -8, NS3 helicase inh -8 and EBNA-1 inhibitor 1.
`Cn1c(-c2ccccc2)cc(=O)c2ccccc21` gave core dimer inh 3, ZTA counter -6, NS3 helicase inh 4 and EBNA-1 inhibitor 3.
Screening Cc1ccccc1SCC(=O)Nc1cc(C(F)(F)F)ccc1N1CCOCC1 returned core dimer inh -2, ZTA counter -8 and EBNA-1 inhibitor -13.
For C=C(C)C(=O)Nc1cccc(C2=NOC3(C2)C[C@@H](C(N)=O)N(C(=O)[C@H]2CCC(=O)N2)C3)c1 (stereo partly drawn) the results were core dimer inh 81*, ZTA counter -3 and EBNA-1 inhibitor 1.
`CCc1nc2ccc(C(=O)NCCc3ccc(OC)c(OC)c3)cc2nc1CC` gave core dimer inh -2, ZTA counter 0, NS3 helicase inh 0 and EBNA-1 inhibitor 1.
`CCOc1cc(CNc2ccc(N3CCCC3)cc2)cc(Cl)c1OC` gave core dimer inh -1, ZTA counter 159*, NS3 helicase inh 17 and EBNA-1 inhibitor 97*.
Cc1ccc(NCC(=O)N/N=C\c2ccc([N+](=O)[O-])o2)cc1 was read as core dimer inh -2, ZTA counter 6, NS3 helicase inh 15 and EBNA-1 inhibitor 2.
For CC1CCN(CC(=O)Nc2ccc(S(=O)(=O)N3CCC(C)CC3)cc2)CC1 the results were core dimer inh 2, ZTA counter 7, NS3 helicase inh -23 and EBNA-1 inhibitor 5.
Screening Cc1ccccc1-n1c(SCC(=O)c2c(N)n(C3CC3)c(=O)[nH]c2=O)nnc1N1CCOCC1 returned ZTA counter 8.
CCOC(=O)c1c(NS(=O)(=O)c2ccc(Br)cc2)sc2c1CCC2 was read as core dimer inh 70*, ZTA counter -8, NS3 helicase inh 27 and EBNA-1 inhibitor 5.

Compound activity as filed in PubChem.
